Experiments:
Calf thymus DNA = assay: Binding affinity to calf thymus duplex-form DNA assessed as melting temperature at 1:5 compound/DNA ratio after 18 hrs; format: nucleic-acid assay; conditions: Bos taurus
A-375 [1] = assay: Cell cycle arrest in human A375 cells assessed as accumulation at G2/M phase at 2 uM after 24 hrs using propidium iodide staining by flow cytometry; format: functional
Outline: (§1)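 A375 cells (5×10^5) grown 24 h, then exposed to compound 24 h (DMSO control). Trypsin–EDTA harvest, fixed in ice-cold 70% ethanol at 4 °C 30 min, RNase A 37 °C 30 min, propidium iodide staining. DNA content measured by flow cytometry on 20,000 events, gated as sub-G1/G0, G1, S and G2/M.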

SW-620 = assay: Growth inhibition of human SW620 cells after 48 hrs by sulforhodamine B assay; format: functional; conditions: SW-620, 48 h
Outline: (§2)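 Panel of 60 human cancer cell lines; for each compound, dose–response curves per cell line measured at a minimum of five concentrations at 10-fold dilutions. Cells exposed continuously to drug for 48 h, and growth was read out by sulforhodamine B staining.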

A-375 [2] = assay: Cell cycle arrest in human A375 cells assessed as accumulation at G0/G1 phase at 2 uM after 24 hrs using propidium iodide staining by flow cytometry; format: functional; outline: as §1
OVCAR-3 = assay: Growth inhibition of human OVCAR-3 cells after 48 hrs by sulforhodamine B assay; format: functional; conditions: OVCAR-3, 48 h; outline: as §2
OVCAR-8 = assay: Growth inhibition of human OVCAR8 cells after 48 hrs by sulforhodamine B assay; format: functional; conditions: OVCAR-8, 48 h; outline: as §2
786-0 = assay: Growth inhibition of human 786-0 cells after 48 hrs by sulforhodamine B assay; format: functional; conditions: 786-0, 48 h
Outline: (§3)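 Dose–response in each cell line over at least five concentrations at 10-fold dilutions, with 48 h continuous exposure and sulforhodamine B read-out.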

MCF7 = assay: Growth inhibition of human MCF7 cells after 48 hrs by sulforhodamine B assay; format: functional; conditions: MCF7, 48 h; outline: as §2
M14 = assay: Growth inhibition of human M14 cells after 48 hrs by sulforhodamine B assay; format: functional; conditions: M14, 48 h; outline: as §2
CAKI-1 = assay: Growth inhibition of human Caki1 cells after 48 hrs by sulforhodamine B assay; format: functional; conditions: CAKI-1, 48 h; outline: as §3
A549 = assay: Growth inhibition of human A549 cells after 48 hrs by sulforhodamine B assay; format: functional; conditions: A549, 48 h; outline: as §3
SR = assay: Growth inhibition of human SR cells after 48 hrs by sulforhodamine B assay; format: functional; outline: as §2
HOP-92 = assay: Growth inhibition of human HOP92 cells after 48 hrs by sulforhodamine B assay; format: functional; conditions: HOP-92, 48 h; outline: as §2
IGROV-1 = assay: Growth inhibition of human IGROV1 cells after 48 hrs by sulforhodamine B assay; format: functional; conditions: IGROV-1, 48 h; outline: as §2
Hs-578T = assay: Growth inhibition of human Hs 578T cells after 48 hrs by sulforhodamine B assay; format: functional; outline: as §2
OVCAR-4 = assay: Growth inhibition of human OVCAR4 cells after 48 hrs by sulforhodamine B assay; format: functional; conditions: OVCAR-4, 48 h; outline: as §2
SNB-75 = assay: Growth inhibition of human SNB75 cells after 48 hrs by sulforhodamine B assay; format: functional; conditions: SNB-75, 48 h; outline: as §2
KM12 = assay: Growth inhibition of human KM12 cells after 48 hrs by sulforhodamine B assay; format: functional; conditions: KM12, 48 h; outline: as §2
SF-539 = assay: Growth inhibition of human SF539 cells after 48 hrs by sulforhodamine B assay; format: functional; conditions: SF-539, 48 h; outline: as §2
SNB-19 = assay: Growth inhibition of human SNB19 cells after 48 hrs by sulforhodamine B assay; format: functional; conditions: SNB-19, 48 h; outline: as §2
HL-60 = assay: Growth inhibition of human HL-60(TB) cells after 48 hrs by sulforhodamine B assay; format: functional; conditions: HL-60, 48 h; outline: as §2
[3] = Growth inhibition of human […] cells after 48 hrs by sulforhodamine B assay; format: functional; outline: as §2
RXF 393 = assay: Growth inhibition of human RXF393 cells after 48 hrs by sulforhodamine B assay; format: functional; conditions: RXF 393, 48 h; outline: as §2
NCI-H522 = assay: Growth inhibition of human NCI-H522 cells after 48 hrs by sulforhodamine B assay; format: functional; conditions: NCI-H522, 48 h; outline: as §2
A-375 [4] = assay: Cell cycle arrest in human A375 cells assessed as accumulation at G1 phase at 2 uM after 24 hrs using propidium iodide staining by flow cytometry; format: functional; outline: as §1
BT-549 = assay: Growth inhibition of human BT549 cells after 48 hrs by sulforhodamine B assay; format: functional; conditions: BT-549, 48 h; outline: as §3
A-375 [5] = assay: Cell cycle arrest in human A375 cells assessed as accumulation at S phase at 2 uM after 24 hrs using propidium iodide staining by flow cytometry; format: functional; outline: as §1
HCT-116 = assay: Growth inhibition of human HCT116 cells after 48 hrs by sulforhodamine B assay; format: functional; conditions: HCT-116, 48 h; outline: as §2
A-375 [6] = assay: Cell cycle arrest in human A375 cells assessed as accumulation at G0 phase at 2 uM after 24 hrs using propidium iodide staining by flow cytometry; format: functional; outline: as §1
Malme-3M = assay: Growth inhibition of human MALME-3M cells after 48 hrs by sulforhodamine B assay; format: functional; outline: as §2
PC-3 = assay: Growth inhibition of human PC3 cells after 48 hrs by sulforhodamine B assay; format: functional; conditions: PC-3, 48 h; outline: as §2
NCI-H460 = assay: Growth inhibition of human NCI-H460 cells after 48 hrs by sulforhodamine B assay; format: functional; conditions: NCI-H460, 48 h; outline: as §2
HCC 2998 = assay: Growth inhibition of human HCC2998 cells after 48 hrs by sulforhodamine B assay; format: functional; conditions: HCC 2998, 48 h; outline: as §2
HCT-15 = assay: Growth inhibition of human HCT15 cells after 48 hrs by sulforhodamine B assay; format: functional; conditions: HCT-15, 48 h; outline: as §2
EKVX = assay: Growth inhibition of human EKVX cells after 48 hrs by sulforhodamine B assay; format: functional; outline: as §3
SF-295 = assay: Growth inhibition of human SF295 cells after 48 hrs by sulforhodamine B assay; format: functional; conditions: SF-295, 48 h; outline: as §2
UO-31 = assay: Growth inhibition of human UO31 cells after 48 hrs by sulforhodamine B assay; format: functional; conditions: UO-31, 48 h; outline: as §2
A498 = assay: Growth inhibition of human A498 cells after 48 hrs by sulforhodamine B assay; format: functional; conditions: A498, 48 h; outline: as §3
OVCAR-5 = assay: Growth inhibition of human OVCAR5 cells after 48 hrs by sulforhodamine B assay; format: functional; conditions: OVCAR-5, 48 h; outline: as §2
SK-MEL-28 = assay: Growth inhibition of human SK-MEL-28 cells after 48 hrs by sulforhodamine B assay; format: functional; conditions: SK-MEL-28, 48 h; outline: as §2
HOP-62 = assay: Growth inhibition of human HOP62 cells after 48 hrs by sulforhodamine B assay; format: functional; conditions: HOP-62, 48 h; outline: as §2
LOX IMVI = assay: Growth inhibition of human LOXIMVI cells after 48 hrs by sulforhodamine B assay; format: functional; outline: as §2
K562 = assay: Growth inhibition of human K562 cells after 48 hrs by sulforhodamine B assay; format: functional; conditions: K562, 48 h; outline: as §2
MDA-MB-435 = assay: Growth inhibition of human MDA-MB-435 cells after 48 hrs by sulforhodamine B assay; format: functional; conditions: MDA-MB-435, 48 h; outline: as §2
NCI/ADR-RES = assay: Growth inhibition of human NCI/ADR-RES cells after 48 hrs by sulforhodamine B assay; format: functional; outline: as §2

With `COc1cc2c(cc1OCCCCC(=O)Nc1ccc(-c3nc4ccccc4s3)cc1)N=C[C@@H]1CCCN1C2=O` the ΔTm (Calf thymus DNA) was 0.5 °C, the Activity (A-375 [1]) was 5.41% and the GI50 (SW-620) was 1.62 µM. It also gave an Activity (A-375 [2]) of 88.44%, a GI50 (OVCAR-3) of 1.86 µM and a GI50 (OVCAR-8) of 1.55 µM. The GI50 (786-0) was 1.55 µM, the GI50 (MCF7) was 0.724 µM and the GI50 (M14) was 1.55 µM. The GI50 (CAKI-1) was 2.19 µM, the GI50 (A549) was 3.39 µM and the GI50 (SR) was 0.55 µM. For the same compound, the GI50 (HOP-92) was 1.74 µM, the GI50 (IGROV-1) was 0.692 µM and the GI50 (Hs-578T) was 2.75 µM. It also gave a GI50 (OVCAR-4) of 2.82 µM, a GI50 (SNB-75) of 1.82 µM and a GI50 (KM12) of 2.95 µM. The GI50 (SF-539) was 1.58 µM, the GI50 (SNB-19) was 2.69 µM and the GI50 (HL-60) was 1.78 µM. It also gave a GI50 [3] of 1.45 µM, a GI50 (RXF 393) of 1.62 µM and a GI50 (NCI-H522) of 0.977 µM. The Activity (A-375 [4]) was 73.34%, the GI50 (BT-549) was 1.12 µM and the Activity (A-375 [5]) was 6.15%. It also gave a GI50 (HCT-116) of 1.86 µM, an Activity (A-375 [6]) of 15.1% and a GI50 (Malme-3M) of 1.91 µM. For the same compound, the GI50 (PC-3) was 2.04 µM, the GI50 (NCI-H460) was 1.66 µM and the GI50 (HCC 2998) was 1.58 µM. For the same compound, the GI50 (HCT-15) was 2.82 µM, the GI50 (EKVX) was 2.45 µM and the GI50 (SF-295) was 0.55 µM. The GI50 (UO-31) was 1.66 µM, the GI50 (A498) was 1.86 µM and the GI50 (OVCAR-5) was 3.55 µM. It also gave a GI50 (SK-MEL-28) of 2.24 µM, a GI50 (HOP-62) of 2.45 µM and a GI50 (LOX IMVI) of 1.55 µM. It also gave a GI50 (K562) of 1.74 µM, a GI50 (MDA-MB-435) of 1.78 µM and a GI50 (NCI/ADR-RES) of 11 µM.
